5HT1a antag: blocks the human serotonin 5-HT1a receptor. P08908. CHO 5-HT1a Ga15 NFAT-bla reporter, antagonist mode. inhibition, % at 10 µM. hit rate 0.68% among 62,000. AID 612;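 active = inhibition above the mean of all tested compounds plus 3 SD, cut at about 43% in these data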;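 also: receptor stimulated by 5-CT agonist at 100 nM near EC80; beta-lactamase reporter measured by ratiometric fluorescence of a cleavable substrate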
S1P3 ag: agonists of human S1P3 receptor. Q99500. S1P3 NFAT-BLA reporter cells, agonism, FRET ratio; relative to 1 µM S1P, basal subtracted. activation, % at 4.5 µM. hit rate 0.1% among 60,000. AID 373;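 active = activation above the screen-wide mean plus 3 SD, cut at about 4.5% in these data, passing the limit was not always enough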
Target sequence (Q99500 whole entry, looked up): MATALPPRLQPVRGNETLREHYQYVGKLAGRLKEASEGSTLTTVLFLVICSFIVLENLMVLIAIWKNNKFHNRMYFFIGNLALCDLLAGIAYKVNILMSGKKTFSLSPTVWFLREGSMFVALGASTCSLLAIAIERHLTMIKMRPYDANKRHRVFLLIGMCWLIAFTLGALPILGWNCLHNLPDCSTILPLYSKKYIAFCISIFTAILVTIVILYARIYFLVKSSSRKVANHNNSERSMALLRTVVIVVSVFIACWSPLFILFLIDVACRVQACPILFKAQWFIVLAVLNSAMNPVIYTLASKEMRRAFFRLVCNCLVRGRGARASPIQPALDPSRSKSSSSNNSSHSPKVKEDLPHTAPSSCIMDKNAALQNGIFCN
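Assay system: CHO cells stably expressing human S1P3, Gα16 and NFAT-β-lactamase reporter. Timing: overnight plating, 4 h compound 37 °C, 2 h substrate RT. Signal: β-lactamase FRET emission ratio 460/535 nm. Measure: percent activation versus median 1 µM S1P response, basal-subtracted, per plate. Repeats: primary screen single test, confirmation screen in triplicate.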
HTR1E antagonist: 5-HT1E (human) receptor antagonism; inhibition, % at 6 µM; hit rate 0.99% among 65,000; AID 571; CHO 5-HT1E Ga15 NFAT-bla reporter, FRET, antagonist;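 active = inhibition above a set limit, the mean inhibition across every tested compound plus 3 SD, cut at about 29% in these data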;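 also: signal is the 460 over 535 nm emission ratio of beta-lactamase substrate; 0% = agonist plus DMSO wells and 100% = wells without agonist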
Target sequence (P28566 whole entry, looked up): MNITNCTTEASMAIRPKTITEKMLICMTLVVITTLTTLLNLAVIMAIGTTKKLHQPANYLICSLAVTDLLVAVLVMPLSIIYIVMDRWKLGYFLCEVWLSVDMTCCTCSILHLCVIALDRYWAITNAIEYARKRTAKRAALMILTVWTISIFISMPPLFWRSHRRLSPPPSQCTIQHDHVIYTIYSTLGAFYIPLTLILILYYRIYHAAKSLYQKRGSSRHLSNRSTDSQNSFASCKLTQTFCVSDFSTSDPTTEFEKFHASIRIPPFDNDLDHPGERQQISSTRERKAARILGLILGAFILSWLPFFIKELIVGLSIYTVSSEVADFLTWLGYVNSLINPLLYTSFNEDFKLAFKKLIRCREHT
5HT1E ag: agonists of human 5-HT1E serotonin receptor; P28566; CHO 5-HT1E Ga15 NFAT-bla reporter, FRET; 0% DMSO wells, 100% control agonist wells; hit rate 0.69% among 65,000; AID 574; activation, % at 6 µM;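 active = activation above a set limit, the screen-wide mean activation plus 3 SD, cut at about 8.5% in these data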;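 also: 100% = positive control agonist at 1 µM giving full maximal response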
E coli RNAP: inhibitors of Escherichia coli RNA polymerase | P0A8V2 | E. coli RNA polymerase, fluorescence transcription assay | inhibition, %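 (tested at 10 µM)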 | hit rate 0.2% among 62,000 | AID 559; in the data active = inhibition above about 20%;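 also: 0% = enzyme without compound and 100% = no enzyme blank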
HTR1A agonist: 5-HT1a (human) receptor agonism | activation, % at 10 µM | CHO 5-HT1a Ga15 NFAT-bla reporter, FRET ratio; 0% basal, 100% maximal reference agonist | hit rate 0.56% among 65,000;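 active = activation above the screen-wide mean activation plus 3 SD, cut at about 19% in these data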;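 also: 0% = DMSO wells and 100% = 5-CT at EC100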
Starred values were filed as active, the others as inactive; x = not tested or not shown. Compounds with a hit are over-represented: about 2.6% of the library has one in this group of screens.

SMILES | 5HT1a antag | S1P3 ag | HTR1E antagonist | 5HT1E ag | E coli RNAP | HTR1A agonist
CC(C)(C)N(C=C(Cl)Cl)C(=O)NC1CCCCC1 | -22.0 | 1.1 | -5.3 | 0.2 | 7.1 | -2.0
COc1ccc2cc(C(=O)NCc3ccco3)c(=O)oc2c1 | 2.3 | -0.2 | 3.5 | 0.1 | 0.9 | 0.2
COc1cccc(OC)c1OCCNCCO | 0.6 | -0.9 | 0.3 | 1.3 | -2.4 | 0.0
CCn1ncc(C2=NOC(C(=O)NCc3ccccc3)C2)c1C (centres undefined) | 10.3 | -0.8 | 36.7* | -2.4 | -5.9 | -5.1
COCCNC(=O)C(c1ccc(F)cc1)N(CC1CCCO1)C(=O)CCC(=O)Nc1ccccn1 (centres undefined) | 0.2 | -0.5 | -1.5 | -0.7 | 9.9 | 0.1
O=C(Nc1ccc(S(=O)(=O)NCc2ccco2)cc1)c1ccc2ccccc2n1 | 49.2* | -0.4 | 4.5 | 0.4 | -5.1 | -0.8
Cc1ccc(NC(=O)CCNS(=O)(=O)c2ccc3c(c2)oc(=O)n3C)cc1 | -11.4 | -0.3 | -7.8 | 32.1* | 6.7 | -0.6
O=C(O)C1(NS(=O)(=O)c2ccc(F)c(Cl)c2)CCCCC1 | -9.0 | 0.6 | -5.4 | 0.3 | 3.7 | -1.1
CCCc1nc(S(=O)(=O)Cc2ccc(Cl)cc2Cl)n[nH]1 | -11.9 | -1.3 | -7.2 | 0.7 | 3.5 | -1.9
Cc1ccc(/C=c2/sc3nnc(-c4ccccc4Cl)n3c2=O)o1 | 45.5* | -1.1 | -0.4 | 0.5 | 12.7 | 0.2
CCN(CC)CCCNC(=O)N[C@@H](Cc1ccccc1)C(=O)O | -3.6 | 0.6 | -7.0 | 0.2 | 8.4 | -1.1
CCOc1ccc(NC(=O)CCn2cccc2)cc1 | 6.6 | -1.0 | -1.9 | -1.2 | 2.0 | -1.8
Cc1cc(NC(=O)C2CCC2)n(-c2ccccn2)n1 | 2.3 | x | 36.1* | 1.5 | x | 2.4
CS(=O)(=O)c1nc(-c2ccccc2)cc(C(F)(F)F)n1 | 110.3* | x | 64.5* | 2.9 | -0.9 | -9.2
COc1ccc(CN2CCCC(C(=O)N3CCCC3)C2)cc1 (centres undefined) | -6.7 | -0.6 | -3.9 | -0.3 | 7.6 | -0.8
Cc1ncc(CO)c2cc(C(N)=O)c(=Nc3ccccc3)oc12 | 2.4 | -1.2 | -2.4 | -0.4 | 1.6 | -0.6
CCN(CC)c1ccc(C2C(C(=O)OCCOC)=C(C)NC3=C2C(=O)CC(C)(C)C3)cc1 (centres undefined) | -14.0 | -1.6 | -13.0 | 1.1 | 6.8 | -2.2
Cc1cnn(-c2nc(-c3cccs3)cc(C(F)(F)F)n2)c1 | 16.8 | -1.2 | 28.7* | -1.1 | -3.2 | -3.9
COc1ccc(N=c2oc3cc(O)ccc3cc2C(=O)NCC2CCCO2)cc1 (centres undefined) | -6.8 | 0.8 | -10.6 | 5.8 | 3.7 | 25.8*
Cc1cc(C)cc(N(CC(=O)Nc2cccc(C)n2)S(=O)(=O)c2c(C)noc2C)c1 | 25.3 | -2.0 | 4.8 | 0.0 | 2.3 | 2.1
N#CCSc1nc2sc3c(c2c(=O)n1C1CCCCC1)CCCC3 | x | 1.2 | 5.6 | 13.3* | 11.9 | 6.5
CSc1ccc(Cl)c(C(=O)NCc2ccco2)c1 | 6.3 | -0.3 | 31.9* | -1.1 | 1.0 | -4.0
Cc1oc(-c2cccc(Cl)c2)nc1CN1CCCC(C(=O)NCCCN2CCOCC2)C1 (centres undefined) | 16.3 | -1.3 | 6.3 | -0.3 | -2.2 | 30.2*
CC(=O)c1sc(NC(=O)C=C(C)C)nc1C | -9.7 | -0.6 | -9.3 | -0.3 | 3.2 | 1.6
Cc1noc(/C=C/N(C)C)c1S(=O)(=O)N1CCCC(C(=O)N2CCCCC2)C1 (centres undefined) | 13.3 | -0.2 | 17.5 | -0.6 | 6.1 | -3.0
SMILES | 5HT1a antag | S1P3 ag | HTR1E antagonist | 5HT1E ag | E coli RNAP | HTR1A agonist
Cc1ccc(/C=c2\sc3nc(-c4ccccc4Br)nn3c2=O)o1 | -9.4 | -0.6 | -4.6 | 0.5 | 9.6 | -0.6
COc1cccc(NC(=O)N2CCC(N3CCCCC3)CC2)c1 | -1.6 | -0.8 | 6.8 | -0.5 | 2.7 | -2.9
COc1ccc(C2=NOC(C(=O)NCc3ccccc3)C2)cc1 (centres undefined) | 30.1 | -0.2 | 38.6* | 0.1 | 7.8 | -2.8
CC1(C)CC(=O)C(C=Nc2ccc3[nH]ncc3c2)=C(O)C1 | 17.4 | -1.8 | 18.4 | 0.2 | -3.5 | -2.8
COc1ccccc1N1CCN(c2ccc(-c3ccccc3)nn2)CC1 | 37.9 | x | 51.2* | -0.2 | 6.1 | -1.2
N#Cc1c(N)nc(-c2ccccc2)nc1-c1ccccc1 | 22.7 | -0.4 | 29.6* | -0.3 | -3.4 | -0.9
CC(C)C(c1nnnn1Cc1ccccc1)N(Cc1ccco1)Cc1cccs1 (centres undefined) | 26.4 | -2.0 | 11.5 | -0.8 | 1.1 | -1.7
CSc1ccc(Cl)c(C(=O)OCC(=O)NCc2ccco2)c1 | -6.7 | 0.6 | 3.8 | 0.6 | 6.0 | -1.0
CCOC(=O)c1ccc(NS(=O)(=O)c2cc(C)ccc2OC)cc1 | -0.7 | -1.0 | -2.0 | 1.2 | 10.9 | 1.6
CSC1=C(C#N)C(c2ccc(C)cc2)C2=C(CCCC2=O)N1 (centres undefined) | -9.2 | 0.3 | -15.1 | 0.4 | 7.5 | -2.2
CCOc1ccc(CCNC(=O)CCc2nc(-c3ccc(C)cc3)no2)cc1OCC | 5.4 | -0.7 | -12.5 | 4.3 | 4.2 | -1.0
CCCC(c1nnnn1C(C)(C)CC)N1CCN(C2CCCC2)CC1 (centres undefined) | 36.0 | -1.0 | 13.7 | 0.7 | 6.3 | -0.3
COc1ccc(N=c2oc3cc(O)ccc3cc2C(=O)NCC2CCCO2)c(OC)c1 (centres undefined) | -118.9 | 2.1 | -12.8 | 18.8* | -7.9 | 70.4*
Cc1cc(N2C3CCC2CC(O)(c2ccc(F)cc2)C3)nc(-c2ccccc2)n1 (centres undefined) | 43.1* | -1.3 | 23.1 | -1.0 | 2.7 | -1.2
Cc1nc(SCC(=O)N2CCOCC2)c2ccsc2n1 | 10.5 | -1.1 | -0.8 | -0.4 | 5.2 | -0.8
COCCN1C(=O)C(CC(=O)Nc2ccc(C(C)=O)cc2)SC1=Nc1ccccc1 (centres undefined) | 4.2 | -1.9 | 1.4 | -0.1 | 1.3 | 172.4*
O=c1c2ccccc2nc(SCc2nc(-c3ccccc3)no2)n1-c1ccc(F)cc1 | 12.9 | -2.0 | -1.6 | 0.3 | 3.3 | 20.4*
CCOC(=O)c1ccc(NC(=O)Nc2ccc3c4c(cccc24)C(=O)N3CC)cc1 | 1.4 | -0.9 | 30.3* | -0.1 | 17.9 | -2.8
c1ccc(Oc2ccc(-n3cnnn3)cc2)cc1 | 9.1 | -1.0 | 29.3* | -2.6 | 6.7 | 0.4
CC(C)OC(=O)c1cccc(C(=O)OCc2ccco2)n1 | 3.5 | -0.8 | -0.7 | 0.1 | 3.5 | -0.8
COCCn1c(SCC(=O)NCC2CCCO2)nc2c(c1=O)SC(C)C2 (centres undefined) | -2.2 | -1.5 | -10.4 | 0.7 | 6.5 | 0.8
CSc1ccccc1N=CC1=C(O)CC(C)(C)CC1=O | 74.3* | -1.8 | 71.7* | -1.5 | 10.6 | -3.7
COc1ccccc1NC(=O)N1CCN(c2cccc(C(F)(F)F)c2)CC1 | -10.0 | 1.1 | -4.4 | 13.3* | 4.8 | 3.2
COc1cc(-c2nnc3sc(C4CCCCC4)nn23)cc(OC)c1OC | -9.7 | 1.0 | 40.4* | 1.3 | x | -0.5
CC(C)c1nc2oc3c(NCc4cccnc4)ncnc3c2c2c1CCC2 | -10.9 | -0.4 | 30.2* | -0.8 | 1.9 | 1.4

High-throughput results (PubChem)
